Measured values: ChEMBL document CHEMBL1134677, “Synthesis and biological evaluation of a novel series of furans: ligands selective for estrogen receptor alpha” (J Med Chem, 2001)

Columns and labels:
[1] = test system: Estrogen receptor (Ovis aries); experiment: Relative binding affinity (RBA) for ER alpha using lamb uterine cytosol determined by a competitive radiometric binding assay using 10 nM [3H]estradiol as the radioligand; conditions: Uterus
[2] = target: T1, Estrogen receptor (Homo sapiens) (UniProt P03372); experiment: Relative binding affinity (RBA) for ER alpha (Estrogen receptor alpha) determined by a competitive radiometric binding assay using 10 nM [3H]estradiol as the radioligand
T1 sequence (whole entry): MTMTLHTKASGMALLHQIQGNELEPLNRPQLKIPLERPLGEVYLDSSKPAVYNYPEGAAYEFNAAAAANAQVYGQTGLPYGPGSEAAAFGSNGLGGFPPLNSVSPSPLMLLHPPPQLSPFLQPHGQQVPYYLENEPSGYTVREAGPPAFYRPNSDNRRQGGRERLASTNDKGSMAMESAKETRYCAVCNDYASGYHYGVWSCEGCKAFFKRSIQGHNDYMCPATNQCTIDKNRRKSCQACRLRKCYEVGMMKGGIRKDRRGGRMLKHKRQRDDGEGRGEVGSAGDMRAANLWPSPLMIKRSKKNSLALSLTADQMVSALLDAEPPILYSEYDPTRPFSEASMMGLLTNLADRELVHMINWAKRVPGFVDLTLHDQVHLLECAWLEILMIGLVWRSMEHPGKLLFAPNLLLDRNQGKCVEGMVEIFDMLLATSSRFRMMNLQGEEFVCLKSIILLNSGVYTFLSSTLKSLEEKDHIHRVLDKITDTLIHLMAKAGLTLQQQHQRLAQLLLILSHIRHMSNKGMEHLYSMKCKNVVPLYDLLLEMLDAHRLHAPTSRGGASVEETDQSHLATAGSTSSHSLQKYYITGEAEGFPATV
Summary of the method: (§1)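 Competitive radiometric binding with purified human ERα and 10 nM [3H]estradiol tracer. Bound receptor–ligand complex was adsorbed on hydroxylapatite. Incubation was at 0 °C for 18–24 h. Unlabeled competitors were dissolved in 1:1 DMF:TEA. RBA is expressed relative to estradiol (100%). Duplicate separate experiments were run, with CV <0.3.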

[3] = target: Estrogen receptor beta (Homo sapiens) (UniProt Q92731); experiment: Relative binding affinity towards estrogen receptor 2 determined by a competitive radiometric binding assay using 10 nM [3H]estradiol as the radioligand
Chain of Estrogen receptor beta (Homo sapiens) (Q92731 whole entry): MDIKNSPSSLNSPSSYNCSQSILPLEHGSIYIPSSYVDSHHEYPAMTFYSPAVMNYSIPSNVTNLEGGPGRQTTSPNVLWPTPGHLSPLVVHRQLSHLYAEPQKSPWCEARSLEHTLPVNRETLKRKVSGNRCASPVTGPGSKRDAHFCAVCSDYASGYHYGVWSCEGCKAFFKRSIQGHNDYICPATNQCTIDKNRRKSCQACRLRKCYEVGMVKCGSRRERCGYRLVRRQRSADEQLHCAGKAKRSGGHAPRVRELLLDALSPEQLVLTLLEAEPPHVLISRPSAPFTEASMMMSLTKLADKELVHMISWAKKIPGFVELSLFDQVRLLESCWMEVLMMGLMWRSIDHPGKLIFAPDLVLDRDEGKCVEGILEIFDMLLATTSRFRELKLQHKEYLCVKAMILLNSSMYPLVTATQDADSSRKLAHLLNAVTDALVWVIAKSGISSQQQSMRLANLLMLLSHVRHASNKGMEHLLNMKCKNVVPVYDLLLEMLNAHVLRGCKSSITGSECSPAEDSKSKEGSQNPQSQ
Summary of the method: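 Competitive radiometric binding with purified human ERβ and 10 nM [3H]estradiol tracer. Hydroxylapatite captured the bound complex. Incubation was at 0 °C for 18–24 h. Competitors were dissolved in 1:1 DMF:TEA. RBA is relative to estradiol (100%). Duplicate independent experiments were run, with CV <0.3.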

[4] = target: T1, Estrogen receptor (Homo sapiens); experiment: Relative binding affinity for Estrogen receptor alpha compared 10 nM [3H]estradiol
Summary of the method: as §1

| relative binding affinity (RBA) [1] | relative binding affinity (RBA) [2] | relative binding affinity (RBA) [3] | relative binding affinity (RBA) [4] | SMILES |
| --- | --- | --- | --- | --- |
| 0.04 | – | – | – | Oc1ccc(-c2cc(-c3ccc(O)cc3)c(-c3ccccc3)o2)cc1 |
| 4.6 | 82 | 7.1 | – | CCc1c(-c2ccc(O)cc2)oc(-c2ccccc2)c1-c1ccc(O)cc1 |
| – | – | 0.89 | 75 | CC(C)Cc1c(-c2ccc(O)cc2)nn(-c2ccc(O)cc2)c1-c1ccc(O)cc1 |
| 2.9 | 40 | 0.62 | – | Cc1c(-c2ccc(O)cc2)oc(-c2ccc(O)cc2)c1-c1ccc(O)cc1 |
| 0.7 | 16.5 | 3 | – | CCc1c(-c2ccc(O)cc2)oc(-c2ccc(O)cc2)c1-c1ccccc1 |
| 0.5 | – | – | – | CCc1c(-c2ccc(O)cc2)cc(-c2ccccc2)n1-c1ccc(O)cc1 |
| 1.3 | 21 | 3.9 | – | CCCCc1c(-c2ccc(O)cc2)oc(-c2ccc(O)cc2)c1-c1ccc(O)cc1 |
| 0.03 | – | – | – | Oc1ccc(-c2cc(-c3ccccc3)c(-c3ccc(O)cc3)s2)cc1 |
| 0.84 | 8.7 | 0.25 | – | Oc1ccc(-c2oc(-c3ccc(O)cc3)c(-c3ccc(O)cc3)c2-c2ccc(O)cc2)cc1 |
| 6.5 | 140 | – | – | CCc1c(-c2ccc(O)cc2)oc(-c2ccc(O)cc2)c1-c1ccc(O)cc1 |
| 0.02 | 0.15 | 0.07 | – | CCc1c(-c2ccccc2)oc(-c2ccccc2)c1-c1ccc(O)cc1 |
| 0.45 | 14.8 | 4.5 | – | CCc1c(-c2ccccc2)oc(-c2ccc(O)cc2)c1-c1ccc(O)cc1 |
| 3.6 | 100 | 1.8 | – | CCCc1c(-c2ccc(O)cc2)oc(-c2ccc(O)cc2)c1-c1ccc(O)cc1 |
| 0.44 | 10.8 | 3.4 | – | CCc1c(-c2ccc(O)cc2)oc(-c2ccccc2)c1-c1ccccc1 |
| 0.1 | 6.8 | 2 | – | CCc1c(-c2ccccc2)oc(-c2ccc(O)cc2)c1-c1ccccc1 |
| 0.04 | – | – | – | Oc1ccc(-c2cc(-c3ccc(O)cc3)c(-c3ccccc3)s2)cc1 |
| – | – | – | 49 | CCCc1c(-c2ccc(O)cc2)nn(-c2ccc(O)cc2)c1-c1ccc(O)cc1 |
| 0.13 | – | – | – | Oc1ccc(-c2cc(-c3ccccc3)c(-c3ccc(O)cc3)o2)cc1 |
| 3.6 | 140 | 15 | – | CCCc1c(-c2ccc(O)cc2)oc(-c2ccccc2)c1-c1ccc(O)cc1 |
